Assay results: ChEMBL document CHEMBL4138128, “Structural design, synthesis and pharmacological evaluation of thiazoles against Trypanosoma cruzi” (Eur J Med Chem, 2017)
Activity calls are given as the source filed them. No cut-off for these calls is given here.

Legend:
[1] = tested on: Trypanosoma cruzi; assay: (§1) Antitrypanosomal activity against bloodstream trypomastigote stage of Trypanosoma cruzi Y infected in Balb/c mouse assessed as reduction in blood parasitaemia at 100 mg/kg, po qd administered for 5 consecutive days starting from day 5 post infection measured on day 12 post infection relative to control; assay type: functional; parameters: scale not given: the % may be the effect or the level left
Summary of the method: (§2)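 Female BALB/c mice (18-22 g, 6-8 weeks) infected i.p. with 10^4 Y strain bloodstream trypomastigotes in saline; six per group. From day 5, oral dosing once daily for 5 days; vehicle saline with 20% DMSO. Parasitaemia counted as motile parasites in 5 µL tail-vein blood; reduction = (vehicle mean − treated mean)/vehicle mean × 100. Mortality followed to 30 days post-treatment.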

[2] = tested on: Trypanosoma cruzi; assay: Antitrypanosomal activity against bloodstream trypomastigote stage of Trypanosoma cruzi Y infected in Balb/c mouse macrophages assessed as reduction in number of intracellular amastigotes at 0.5 uM measured after 3 days by hoeschst staining based confocal microscopic method; assay type: functional, organism-based; conditions: 5 uM, in the assay text read “at 5 uM” for “at 0.5 uM”
Summary of the method: (§3)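 BALB/c peritoneal macrophages (5x10^4/well) in DMEM/10% FBS, infected with trypomastigotes (10:1) for 2 h, washed, held 24 h, then treated 72 h (test at 8, 2, 0.5 µM; benznidazole 5 µM control). Formaldehyde-fixed, Hoechst-stained, imaged by confocal high-content microscopy for infected cells and amastigotes per 100 cells; six determinations; ANOVA with Bonferroni.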

[3] = Cytotoxicity against rat H9c2 cells assessed as reduction in cell viability after 72 hrs by alamar blue assay; assay type: cell-based
Summary of the method: (§4)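 H9c2 or J774 cells (1 x 10^4/well) in DMEM/10% FBS preincubated 24 h, then exposed 72 h to six concentrations (0.41 to 100 µM) in triplicate, DMSO under 1%. Viability by AlamarBlue, read after 6 h at 570/600 nm; CC50 from three independent experiments; gentian violet positive control.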

[4] = tested on: Trypanosoma cruzi; assay: as §1, with “8” for “12”; assay type: functional; parameters: scale not given: the % may be the effect or the level left; summary of the method: as §2
[5] = Cytotoxicity against mouse J774 cells assessed as reduction in cell viability after 72 hrs by alamar blue assay; assay type: cell-based; summary of the method: as §4
[6] = tested on: Trypanosoma cruzi; assay: Antitrypanosomal activity against bloodstream trypomastigote stage of Trypanosoma cruzi Y infected in Balb/c mouse assessed as protection against mouse mortality at 100 mg/kg, po qd administered for 5 consecutive days starting from day 5 post infection measured up to 30 days post treatment; assay type: functional, organism-based; summary of the method: as §2
[7] = tested on: Trypanosoma cruzi; assay: Antitrypanosomal activity against bloodstream trypomastigote stage of Trypanosoma cruzi Y infected in Balb/c mouse macrophages assessed as reduction in number of infected cells at 0.5 uM measured after 3 days by hoeschst staining based confocal microscopic method; assay type: functional, organism-based; conditions: 5 uM, in the assay text read “at 5 uM” for “at 0.5 uM”; summary of the method: as §3
[8] = tested on: Mus musculus; assay: Toxicity in Balb/c mouse infected with Trypanosoma cruzi Y trypomastigotes assessed as behavioral alteration at 100 mg/kg, po qd administered for 5 consecutive days starting from day 5 post infection; assay type: organism-based; conditions: in vivo; summary of the method: as §2
[9] = tested on: Trypanosoma cruzi; assay: Antitrypanosomal activity against bloodstream trypomastigote stage of Trypanosoma cruzi Y infected in monkey LLC-MK2 cells assessed as reduction in parasite motility measured after 24 hrs by neubauer chamber method; assay type: functional, organism-based; conditions: LLC-MK2, 24 h
Summary of the method: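 Y strain trypomastigotes from LLC-MK2 supernatants, 4x10^5/well, incubated 24 h at 37°C, 5% CO2 with five concentrations; viable parasites counted by motility in Neubauer chamber. Inhibition versus untreated cultures; IC50 by non-linear regression; benznidazole reference.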

**Q.** What does the source list for `O=C(Cn1ccnc1[N+](=O)[O-])NCc1ccccc1` [BENZNIDAZOLE]?
**A.** Activity [1]: >99%; Activity [2]: Active; CC50 at 72 h [3]: > 50 µM; Activity [4]: >99%; CC50 at 72 h [5]: > 50 µM; Activity [6]: Active; Activity [7]: Active; Activity [8]: Non-Toxic; IC50 [9]: 10.6 µM
